According to ChEMBL document CHEMBL3992529, “Total Syntheses and Biological Activities of Vinylamycin Analogues” (J Med Chem, 2017):
Converted amounts (≈) assume the structure as drawn. Counter-ions that a name gives are not always drawn. The source made the active and inactive calls. No cut-off for these calls is given here.

Assays:
MCF7 [1] = assay: Cytotoxicity against human MCF7 cells incubated for 72 hrs under normoxic condition by MTT assay; assay type: functional, cell-based; conditions: MCF7, 72 h
In short: (§1)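 MCF-7 cells seeded at 2 × 10^4 cells/100 µL in duplicate and preincubated 24 h. Serial dilutions added, then 72 h at 20% O2 (normoxia) or 1% O2 (hypoxia, modular chamber). Viability by MTT under normoxia. Values are mean ± SD of three independent experiments.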

MCF7 [2] = assay: Cytotoxicity against human MCF7 cells incubated for 72 hrs under hypoxic condition by MTT assay; assay type: functional, cell-based; conditions: MCF7, 72 h; in short: as §1
MCF7 [3] = assay: Selectivity index, ratio of IC50 for human MCF7 cells under hypoxic condition to IC50 for human MCF7 cells under normoxic condition; assay type: functional
In short: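 Index computed as IC50(hypoxia)/IC50(normoxia) in MCF-7 cells, each from a 72 h MTT assay at 1% or 20% O2.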

[4] = Stability of the compound at -20 degreeC incubated for one month; assay type: physicochemical; conditions: 730.5 h
K562 [5] = assay: Cytotoxicity against human K562 cells measured after 72 hrs by MTT assay; assay type: functional, cell-based; conditions: K562, 72 h
[6] = Half life in Sprague-Dawley rat plasma at 1 mg/ml by HPLC analysis; assay type: ADME, cell-free
In short: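 SD rat plasma diluted to 50% in water, prewarmed to 37 °C. 40 µL of a 1 mg/mL ACN stock added per 1 mL plasma. Samples taken at 0–1440 min, proteins precipitated with ACN containing internal standard, centrifuged. Supernatant quantified by C18 HPLC using the internal standard method.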

Staphylococcus aureus = assay: Antibacterial activity against Staphylococcus aureus measured after 24 hrs by turbidimetric based microdilution method; assay type: functional
In short: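 S. aureus grown 18 h at 37 °C in MH broth, diluted 50-fold and regrown to OD600 0.8–1.0, then diluted ten-fold serially to about 1 × 10^4 CFU/mL. Compounds two-fold serially diluted, 64 to 0.0625 µg/mL. MIC read by visual turbidity after 24 h at 37 °C.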

[7] = Stability of the compound at -20 degreeC incubated for 3 days; assay type: physicochemical; conditions: 72 h
K562 [8] = assay: Potency index, ratio of vinylamycin IC50 to compound IC50 for human K562 cells; assay type: functional
[9] = Toxicity in wild-type zebrafish AB assessed as mortality at 20 ug/ml; set-up: species or system Danio rerio; conditions: in vivo
In short: (§2)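 Wild-type AB zebrafish were randomly allocated to wells, 30 fish per well, and exposed to the test agent at a range of concentrations.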

Danio rerio = species: Danio rerio; assay: Toxicity in wild-type zebrafish AB assessed as mortality at 100 ug/ml; conditions: in vivo; in short: as §2
[10] = Toxicity in wild-type zebrafish AB assessed as mortality at 50 ug/ml; set-up: species or system Danio rerio; conditions: in vivo; in short: as §2
K562 [11] = assay: Cytotoxicity against CM-Dil-labeled human K562 cells xenografted in wild-type zebrafish AB assessed as cell growth inhibition at 5.6 ug/ml measured after 2 days by fluorescence microscopic method relative to control; assay type: functional
In short: (§3)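 Wild-type AB zebrafish at 2 dpf yolk-injected with about 200 CM-DiI-labelled K562 cells, held at 35 °C to 3 dpf. Single waterborne dose in 0.1% DMSO aqueous solution, 30 fish per well. Then 2 days at 35 °C. 10 fish imaged by fluorescence microscopy and tumour-cell fluorescence intensity compared with vehicle control.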

[12] = Toxicity in wild-type zebrafish AB assessed as mortality at 0.8 ug/ml; set-up: species or system Danio rerio; conditions: in vivo; in short: as §2
K562 [13] = assay: Cytotoxicity against CM-Dil-labeled human K562 cells xenografted in wild-type zebrafish AB assessed as cell growth inhibition at 16.7 ug/ml measured after 2 days by fluorescence microscopic method relative to control; assay type: functional; in short: as §3
[14] = Toxicity in wild-type zebrafish AB assessed as mortality at 4 ug/ml; set-up: species or system Danio rerio; conditions: in vivo; in short: as §2
K562 [15] = assay: Induction of apoptosis in human K562 cells at 0.5 to 2 uM measured after 24 to 48 hrs by Annexin V-FITC/propidium iodide staining based flow cytometry; assay type: functional, cell-based
In short: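 K562 cells seeded at 1 × 10^5 per well and treated 24 h and 48 h. Cells washed in PBS, resuspended in binding buffer, stained in the dark with annexin V-FITC and PI for 15 min, then analysed by flow cytometry within 1 h. Values are mean ± SD of three independent experiments.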

K562 [16] = assay: Cytotoxicity against CM-Dil-labeled human K562 cells xenografted in wild-type zebrafish AB assessed as cell growth inhibition at 50 ug/ml measured after 2 days by fluorescence microscopic method relative to control; assay type: functional; in short: as §3

Compound	Stability [4]	IC50 (MCF7 [1]) [µM]	IC50 (MCF7 [2]) [µM]	Ratio IC50 (MCF7 [3])	IC50 (K562 [5]) [µM]	other results
C=C1/C=C/C(=O)N(C)CC(=O)N[C@@H]([C@H](O)C(=O)OC)C(=O)O[C@@H]([C@H](C)CCCCCCCCCCCC(C)C)[C@H](C)C(=O)N1		0.32	0.12	0.38		
C#CCCCCCCCCC(=O)OCC[C@@H]1C(=O)N[C@@H](CO)/C=C/C(=O)N[C@H](C)C(=O)N[C@@H](C(C)C)C(=O)O[C@H]1[C@H](C)CCCCCC	Stable				17.9	
C=C1/C=C/C(=O)N[C@@H](C)C(=O)N[C@H](C(C)C)C(=O)O[C@H]([C@@H](C)CCCCCC)[C@@H](CCO)C(=O)N1		12.3	9.17	0.74	4.86	half-life at 1 mg/ml [6]: 0.54 h; MIC (Staphylococcus aureus): 8 µg/mL (≈ 16.2 µM); Stability [7]: Unstable
Nc1ccn([C@@H]2O[C@H](CO)[C@@H](O)C2(F)F)c(=O)n1 [GEMCITABINE]		0.57	8.9	15.6		
O=C(O)c1cn(C2CC2)c2cc(N3CCNCC3)c(F)cc2c1=O [CIPROFLOXACIN]						MIC (Staphylococcus aureus): 0.5 µg/mL (≈ 1.51 µM)
Cc1ccc(NC(=O)c2ccc(CN3CCN(C)CC3)cc2)cc1Nc1nccc(-c2cccnc2)n1 [IMATINIB MESYLATE]					0.31	
C=C1/C=C/C(=O)N[C@H](C)C(=O)N[C@@H](C(C)C)C(=O)O[C@@H]([C@H](C)CCCCCC)[C@H](CCOC(=O)CP(=O)(OCC)OCC)C(=O)N1	Stable				7.9	
C=C1/C=C/C(=O)N[C@@H](C)C(=O)N[C@H](C(C)C)C(=O)O[C@H]([C@@H](C)CCC)[C@@H](CCO)C(=O)N1		> 20	> 20		> 50	
C=C1/C=C/C(=O)N[C@H](C)C(=O)N[C@@H](C(C)C)C(=O)O[C@@H]([C@H](C)CCCCCC)[C@H](CCO[Si](c2ccccc2)(c2ccccc2)C(C)(C)C)C(=O)N1	Stable	6.26	6.81	1.09	0.64	mortality at 20 ug/ml [9]: 0%; mortality (Danio rerio): Nd(Insoluble); mortality at 50 ug/ml [10]: 0%; growth inhibition (GI) (K562 [11]): 66%; mortality at 0.8 ug/ml [12]: 0%; half-life at 1 mg/ml [6]: 14.3 h; growth inhibition (GI) (K562 [13]): 70%; MIC (Staphylococcus aureus): > 64 µg/mL; mortality at 4 ug/ml [14]: 0%; Activity (K562 [15]): Active; growth inhibition (GI) (K562 [16]): 75%

More lines, main results first:

Stability [4]	Compound	IC50 (MCF7 [1]) [µM]	IC50 (MCF7 [2]) [µM]	Ratio IC50 (MCF7 [3])	IC50 (K562 [5]) [µM]	other results
Stable	C=C1/C=C/C(=O)N[C@H](C)C(=O)N[C@@H](C(C)C)C(=O)O[C@@H]([C@H](C)CCCCCC)[C@H](CCOC(=O)CC(c2ccccc2)(c2ccccc2)c2ccccc2)C(=O)N1				3.79	
Stable	C=C1/C=C/C(=O)N(C)CC(=O)N[C@@H](C(C)C)C(=O)O[C@@H]([C@H](C)CCCCCC)[C@H](CCO[Si](c2ccccc2)(c2ccccc2)C(C)(C)C)C(=O)N1				0.4	half-life at 1 mg/ml [6]: 20.1 h; MIC (Staphylococcus aureus): > 64 µg/mL
Stable	C=C1/C=C/C(=O)NC(C)C(=O)NC(C(C)C)C(=O)O[C@@H]([C@H](C)CCCCCC)[C@H](CCOCc2ccccc2)C(=O)N1 (single isomer, unassigned)				3.06	
Stable	C=C1/C=C/C(=O)N[C@@H](C)C(=O)N[C@H](C(C)C)C(=O)O[C@H]([C@@H](C)CCCCCC)[C@@H](CCO[Si](c2ccccc2)(c2ccccc2)C(C)(C)C)C(=O)N1	5.11	7.02	1.37	1.27	Ratio IC50 (K562 [8]): 4
Stable	CCCCCC[C@@H](C)[C@@H]1OC(=O)[C@H](C(C)C)NC(=O)[C@@H](C)NC(=O)/C=C/[C@H](CO)NC(=O)[C@H]1CCOCc1ccccc1				33.6	
Stable	C=C1/C=C/C(=O)NCC(=O)N[C@@H](C(C)C)C(=O)O[C@@H]([C@H](C)CCCCCC)[C@H](CCO[Si](c2ccccc2)(c2ccccc2)C(C)(C)C)C(=O)N1	3.49	4.69	1.34	2.31	Ratio IC50 (K562 [8]): 2
